# NOD2 RIPK2 PPI: blocks binding of human NOD2 to RIPK2. CHO BLA complementation NOD2-RIPK2, CCF4 ratio. 360,000 tested, 0.38% active. inhibition, % at 4.98 µM. O43353; in the data active = inhibition above about 21%;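 also: 0% = vehicle only and 100% = reference blocker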
# Hsp70 activator: Hsp70 transcriptional activation, primary screen. HeLa Hsp70 promoter luciferase reporter, luminescence; scaled: vehicle 0, proteasome-inhibitor control 100%. activation, % at 10 µM. 200,000 tested, 0.04% active;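 active = activation above the mean across all tested compounds plus 3 SD, cutoff set per campaign, cut at about 5.5% in these data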;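 also: 100% = MG132 at 30 µM as the positive control and 0% = DMSO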
# TLR4-MyD88 BLA: inhibitors of human TLR4-MyD88 binding; O00206+Q99836; HeLa CL3-4 TLR4/MyD88 BLA complementation, FRET ratio; inhibition, % at 8.4 µM; 200,000 tested, 0.18% active; AID 861; in the data active = inhibition above about 25%;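 also: 0% = vehicle and 100% = reference inhibitor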
# MT stabilizer: stabilizes microtubules in HeLa cells. % tubulin-high responders, % at 10 µM. HeLa tubulin immunostaining HCS, 24 h; share of cells brighter than vehicle mean+2SD. 200,000 tested, 0.83% active. AID 2205;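 active = plate Z-score above 3 for both tubulin-high and condensed-nucleus cell shares, with cell loss under 80%, at 10 µM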;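 also: anti alpha tubulin signal scored within the nucleus-defined area of each cell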
# TLR9-MyD88 block: TLR9-MyD88 interaction inhibition. CHO BLA complementation TLR9-MyD88, CCF4 FRET ratio. inhibition, % at 4.98 µM. 340,000 tested, 0.21% active. AID 504734;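 active = inhibition above the mean over all tested compounds plus 3 SD, cut at about 21% in these data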;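 also: 0% = DMSO only wells and 100% = clavulanate BLA inhibitor control wells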
# Target sequence (Q99836 whole entry, looked up): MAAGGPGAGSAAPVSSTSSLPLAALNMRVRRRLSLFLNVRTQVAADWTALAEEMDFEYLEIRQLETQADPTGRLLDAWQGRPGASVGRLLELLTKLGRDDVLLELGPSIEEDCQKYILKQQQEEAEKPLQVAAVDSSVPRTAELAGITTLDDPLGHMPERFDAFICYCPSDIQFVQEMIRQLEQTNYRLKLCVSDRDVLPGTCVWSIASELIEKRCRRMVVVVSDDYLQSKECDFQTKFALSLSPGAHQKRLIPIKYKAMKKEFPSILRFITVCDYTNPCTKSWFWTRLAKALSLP
# Target sequence (Q9NR96 whole entry, looked up): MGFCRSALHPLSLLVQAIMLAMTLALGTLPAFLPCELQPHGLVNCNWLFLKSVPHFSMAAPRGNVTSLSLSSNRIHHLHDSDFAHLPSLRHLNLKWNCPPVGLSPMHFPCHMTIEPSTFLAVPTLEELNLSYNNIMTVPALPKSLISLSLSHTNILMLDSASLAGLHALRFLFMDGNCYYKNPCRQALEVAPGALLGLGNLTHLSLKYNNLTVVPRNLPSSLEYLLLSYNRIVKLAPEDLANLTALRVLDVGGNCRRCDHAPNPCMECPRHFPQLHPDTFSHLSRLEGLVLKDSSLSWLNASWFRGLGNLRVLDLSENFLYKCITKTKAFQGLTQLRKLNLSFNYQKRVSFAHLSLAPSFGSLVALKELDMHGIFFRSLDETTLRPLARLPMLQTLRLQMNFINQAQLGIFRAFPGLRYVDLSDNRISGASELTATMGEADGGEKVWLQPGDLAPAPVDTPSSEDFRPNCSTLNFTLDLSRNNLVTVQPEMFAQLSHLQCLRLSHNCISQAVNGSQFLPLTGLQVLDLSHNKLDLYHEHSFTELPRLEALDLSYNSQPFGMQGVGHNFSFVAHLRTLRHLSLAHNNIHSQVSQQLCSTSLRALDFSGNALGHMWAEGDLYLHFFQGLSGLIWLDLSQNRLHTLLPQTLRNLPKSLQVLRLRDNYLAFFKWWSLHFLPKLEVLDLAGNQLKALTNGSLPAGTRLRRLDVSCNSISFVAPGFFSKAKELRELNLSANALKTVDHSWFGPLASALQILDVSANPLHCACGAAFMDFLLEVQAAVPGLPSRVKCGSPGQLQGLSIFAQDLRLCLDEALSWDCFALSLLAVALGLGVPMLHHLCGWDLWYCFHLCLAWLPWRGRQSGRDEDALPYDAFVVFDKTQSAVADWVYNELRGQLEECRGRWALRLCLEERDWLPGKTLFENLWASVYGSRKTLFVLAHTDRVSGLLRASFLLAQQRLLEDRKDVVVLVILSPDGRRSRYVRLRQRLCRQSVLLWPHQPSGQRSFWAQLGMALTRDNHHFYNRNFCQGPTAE
# bCat nuc transl: modulators of beta-catenin nuclear translocation; HeLa beta-catenin nuclear translocation, immunofluorescence imaging; nuclear translocation activity, % at 5 µM; 190,000 tested, 0.3% active; AID 1665;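 active = nuclear translocation activity above 50% at 5 µM, with a well cell count of 50 or more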;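 also: per-cell ratio of nuclear to cytoplasmic median beta-catenin stain intensity; plate controls were DMSO negative control for no effect and GSK-3 inhibitor IX positive control for full effect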
#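 Technique: fluorescence imaging of beta-catenin antibody stain plus DAPI / Material: human HeLa cell line / Incubation: compound treatment 24 h, 37°C, 5% CO2 / Read-out basis: % activation of per-cell nuclear versus cytoplasmic median beta-catenin signal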
# NOD2 RIPK2 conf: NOD2-RIPK2 interaction inhibition confirmed | inhibition, % at 4.98 µM | shares compounds with NOD2 RIPK2 PPI | CHO cells, NOD2-RIPK2 BLA complementation, CCF4 FRET | 1,200 tested, 70% active;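 active = mean inhibition across replicates above a set limit taken from the earlier primary screen, cut at about 21% in these data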;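 also: 0% = DMSO-only wells and the high end = clavulanate BLA-blocked wells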
# NOD2 BLA counter: hits BLA reporter in NOD2-RIPK2 inhibitor counterscreen; 1,200 tested, 57% active; CHO BLA reporter, CCF4 FRET ratio; inhibition, % at 4.98 µM; AID 624371; shares compounds with NOD2 RIPK2 PPI;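 active = mean inhibition above the low-control mean inhibition plus three low-control SD, cut at about 11% in these data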;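 also: 0% = DMSO only wells and 100% = clavulanate high control wells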
# * marks the source's active call; other numbers are inactive results; . = no result shown. Hits are enriched below; roughly 1% of the tested compounds scored in any of these assays.
SMILES,NOD2 RIPK2 PPI,Hsp70 activator,TLR4-MyD88 BLA,MT stabilizer,TLR9-MyD88 block,bCat nuc transl,NOD2 RIPK2 conf,NOD2 BLA counter
CCOc1cc(C=O)cc(Cl)c1OCC(N)=O,-6,0,5,1,0,0,.,.
O=C(Nc1c2c(nn1-c1ccccc1)CS(=O)(=O)C2)C1CC1,-7,.,.,.,4,.,.,.
Fc1ccc(-[n+]2nc(Nc3ccccc3)sc2-c2c(Cl)cccc2Cl)cc1,53*,.,.,.,18,.,42*,16*
CC(C)c1nnc(NC(=O)CCS(=O)(=O)c2nc(-c3cccs3)cc(C(F)(F)F)n2)s1,41*,0,12,7,17,.,11,9
O=C(CS(=O)(=O)c1ccccc1)Nc1ccc(Cl)cn1,5,.,.,.,-11,.,.,.
CC(C)CC(N)c1csc(Nc2ccc(C(F)(F)F)cn2)n1 (stereo unspecified),16,.,.,.,.,.,.,.
C=CCNC1=C(Cl)C(=O)N(c2cccc(Cl)c2Cl)C1=O,22*,0,6,2,6,-1,8,8
Cc1cc(C)c2sc(N(CCCN(C)C)C(=O)c3ccc(S(=O)(=O)N4CCc5ccccc5C4)cc3)nc2c1,24*,.,.,.,14,.,30*,17*
COc1ccc(C(=O)/C=C/C(=O)N(CC(=O)NC2CCCCC2)Cc2cccs2)c(O)c1,74*,0,24,2,18,1,85*,17*
COc1ccc(C(=O)Nc2cc(C)nn2-c2nc3ccccc3[nH]2)c(OC)c1,-5,0,1,2,1,-1,.,.
O=C1/C(=C/c2ccco2)SC(=S)N1CCC(=O)N1CCCCC1CCO (stereo unspecified),-10,.,.,.,-1,.,.,.
Cc1ccc(C2C=C(c3ccccc3OC(F)F)Nc3ncnn32)cc1 (stereo unspecified),30*,0,17,2,16,.,27*,31*
